These results are taken from PMC7933111 (ACS chemical neuroscience, 2021).

One data set relates to C57BL/6 wild-type mice. The data set is described as follows: Head-twitch response. Format: in vivo, mouse. Particulars: for effect of antagonist pretreatment on HTR in mice administered 1-NP or 2-NP: 5-HT1AR antagonist WAY100635 or 5-HT2CR antagonist SB-242084 pretreatment; for HTR counts vs vehicle: 5 mg/kg, first 30 min postinjection, wild-type.
The target of data set [1] is T1, 5-HT2AR (Homo sapiens, UniProt P28223). Format: binding.
The next data set relates to 5-HT2A-KO mice. The data set is described as follows: Head-twitch response. Format: in vivo, mouse. Particulars: 5 mg/kg, first 30 min postinjection. The procedure, abridged:
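Adult (8–16 weeks) male 5-HT2A-KO mice rederived from 129sv (F5), from the authors' colony. After 30 min of chamber habituation for baseline, mice were dosed and followed 90 min by magnetometer. HTR counts were automated with minor visual checking and summed over the first 30 min post-injection, then compared with vehicle by one-way ANOVA with Bonferroni post hoc; n = 5–12.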

Data set [2] deals with T1, 5-HT2AR. The data set is described as follows: Intracellular Ca2+ mobilization. Particulars: for Emax: HEK293, read-out: Emax (Ca2+ mobilization). It is filed as cell-based.
For data set [3], the system named is rats trained to distinguish DOM from vehicle. Particulars: cited from earlier work.
For data set [4], the system named is mice. The data set is described as follows: GI effect of 5-HTP in mice. It is filed as in vivo, mouse. Particulars: i.p., data not shown.
Data set [5] concerns 5-HT2AR. The data set is described as follows: IP1 accumulation in vivo. More on the design: species or system mouse. The procedure, abridged: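 Male C57BL/6 mice, 10 weeks old, received LiCl 200 mg/kg and returned home 30 min before treatment; co-administered antagonist was given in the same solution. Mice were decapitated 60 min later, and frontal cortex and posterior cerebellum were frozen at −80 °C. Tissue was bead-lysed at 4 °C in kit buffer with 50 mM LiCl and centrifuged at 17 000g. HTRF was read in duplicate; inverted 615/665 ratio, cortex/cerebellum fold-change; n = 3/group.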

In data set [6] the test system is mice. The data set is described as follows: Quantification of feces. It is filed as in vivo, mouse. Put shortly:
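Mice habituated to the monitoring chambers and to i.p. injections were acclimated 30 min, then injected i.p. with drug(s) or saline vehicle at 10 μL/g. Feces were counted over the first 30 min; pellets present before or immediately after injection were excluded. n = 9; two-way ANOVA with Bonferroni post hoc.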

Data set [7] concerns c-fos, egr-1, egr-2. The data set is described as follows: Immediate early gene expression in somatosensory cortex, wild-type mice. Format: in vivo, mouse. Particulars: 5 mg/kg, 60 min, wild-type 129S6/SvEv.
Data set [8] relates to c-fos, egr-1, egr-2. The data set is described as follows: Immediate early gene expression in somatosensory cortex, 5-HT2AR-KO mice. Particulars: 5 mg/kg, 60 min, 5-HT2AR-KO littermates. Format: in vivo, mouse. The procedure, abridged: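 Adult (10–20 weeks) 129S6/SvEv 5-HT2AR-KO mice, born to Htr2a± heterozygote breeders. Somatosensory cortex was taken 60 min after 5 mg/kg test compound or vehicle, and c-fos, egr-1 and egr-2 expression was measured alongside a housekeeping gene; n = 5.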

Data set [9] deals with T1, 5-HT2AR. It is filed as binding. The source holds these as a separate data set.
In data set [10] the target is 5-HT2AR. The data set is described as follows: [3H]ketanserin binding displacement, mouse frontal cortex membranes. Particulars: 5 nM [3H]ketanserin.
Data set [11] addresses T1, 5-HT2AR. The data set is described as follows: IP1 accumulation in vitro. It is filed as cell-based. Particulars: single concentration, 30 min at 37 °C.

Read-outs that look alike come from different tables or passages of the source. Some results are limits rather than exact numbers.

As usually defined, the Ki is a measure of affinity in units of concentration, obtained from inhibition or displacement. Read a low Ki as higher affinity. As usually defined, the ED50 is the dose that gives a 50% effect, or the effect in half of the subjects. Usually EC50 stands for the concentration needed to bring the measured effect to its halfway point. The low end stands for a more potent agent, the high end for a less potent agent. As usually defined, the Emax is the size of the effect at its maximum, as opposed to the concentration needed. For orientation: IC50 means the midpoint of a concentration-inhibition curve. Read a low IC50 as inhibition by little substance. What is called pKi is the negative decadic logarithm of the Ki, by convention in mol/L. Read a high pKi as a small Ki.

T1 sequence (P28223 whole entry): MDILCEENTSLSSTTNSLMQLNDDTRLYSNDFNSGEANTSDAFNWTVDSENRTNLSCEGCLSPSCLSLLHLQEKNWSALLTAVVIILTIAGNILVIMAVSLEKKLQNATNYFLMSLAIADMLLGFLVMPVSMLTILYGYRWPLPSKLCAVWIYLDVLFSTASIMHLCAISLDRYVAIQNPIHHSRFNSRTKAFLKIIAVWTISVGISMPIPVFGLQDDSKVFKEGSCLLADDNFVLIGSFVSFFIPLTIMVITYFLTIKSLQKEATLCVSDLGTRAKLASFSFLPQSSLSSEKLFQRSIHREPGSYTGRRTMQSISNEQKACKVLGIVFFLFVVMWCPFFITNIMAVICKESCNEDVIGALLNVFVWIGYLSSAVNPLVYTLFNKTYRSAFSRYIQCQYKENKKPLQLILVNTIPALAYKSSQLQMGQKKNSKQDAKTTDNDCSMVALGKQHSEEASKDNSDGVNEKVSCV

Take “6-chloro-2,3-dihydro-5-methyl-N-[6-[(2-methyl-3-pyridinyl)oxy]-3-pyridinyl]-1H-indole-1-carboxyamide dihydrochloride [SB-242084]”: in the data set on C57BL/6 wild-type mice, the “effect of antagonist pretreatment on HTR in mice administered 1-NP or 2-NP” value is recorded as “did not significantly affect HTR”.

Turning to `c1ccc2c(N3CCNCC3)cccc2c1` [1-NP, 1-(naphthalen-1-yl)piperazine], in the data set on C57BL/6 wild-type mice, the “HTR counts vs vehicle” value was “Neither isoquipazine nor 1-NP produced changes in HTR counts”. The HTR dose-response result in the data set on C57BL/6 wild-type mice (i.p.) is recorded as “apparent suppression of HTR counts at all tested doses”. At 5-HT2AR [1], this molecule had a Ki of 0.1 µM.

In the case of `c1ccc2cc(N3CCNCC3)ccc2c1` [2-NP, 1-(naphthalen-2-yl)piperazine], in the data set with C57BL/6 wild-type mice, the “HTR counts vs vehicle” value was “increase in HTR that differed statistically from vehicle”. For the same molecule, the ED50 in the data set with C57BL/6 wild-type mice (Mus musculus, ip, read-out: ED50 (HTR)) came out at 0.42 ± 0.2 mg/kg. In the data set on C57BL/6 wild-type mice (i.p.), the HTR dose-response result is “dose-dependent”. Moreover, the “HTR vs vehicle in 5-HT2AR-KO mice” value with 5-HT2A-KO mice is “did not differ”. In addition, at 5-HT2AR [1], the Ki is 0.724 µM. Moreover, at 5-HT2AR [2], the EC50 is 0.15 µM and the Emax is 48.9%. In data set [3], the “generalization for the DOM stimulus” value is on record as “full generalization”.

For `N[C@@H](Cc1c[nH]c2ccc(O)cc12)C(=O)O` [5-HTP, 5-hydroxytryptophan], in the data set with mice [4], the GI effect result was “produced diarrhea”.

`COc1cccc([C@H](O)C2CCN(CCc3ccc(F)cc3)CC2)c1OC` [M100907, (R)-(+)-α-(2,3-dimethoxyphenyl)-1-[2-(4-fluorophenyl)ethyl]-4-pipidinemethanol]: in the data set with 5-HT2AR [5] (M100907 0.1 mg/kg with quipazine 5 mg/kg), the “effect on quipazine-induced IP1 accumulation in vivo” value is listed as “successfully blocked”.

Turning to `COc1ccccc1N1CCN(CCN(C(=O)C2CCCCC2)c2ccccn2)CC1.O=C(O)/C=C\C(=O)O` [WAY100635, N-[2-[4-(2-methoxyphenyl)-1-piperazinyl]ethyl]-N-2-pyridinylcyclohexanecarboxamide maleate], the “effect of antagonist pretreatment on HTR in mice administered 1-NP or 2-NP” value with C57BL/6 wild-type mice is on record as “did not significantly affect HTR”.

On to `c1ccc2c(N3CCNCC3)nccc2c1` [isoquipazine, 1-(piperazin-1-yl)isoquinoline], for which the “HTR counts vs vehicle” value with C57BL/6 wild-type mice is on record as “Neither isoquipazine nor 1-NP produced changes in HTR counts”. The molecule further showed an inhibition constant (Ki) on 5-HT2AR [1] of 3.8 µM. This molecule showed a half-maximal inhibitory concentration (IC50) at 5-HT2AR [2] of 24.7 µM.

For the molecule `Cc1nccn1CC1CCc2c(c3ccccc3n2C)C1=O` (stereo not drawn) [ondansetron, 1,2,3,9-tetrahydro-9-methyl-3-[(2-methyl-1H-imidazol-1-yl)methyl]-4H-carbazol-4-one], the “effect on quipazine-induced feces count increase” value in the data set with mice [6] (ondansetron 1 mg/kg with quipazine 5 mg/kg, 30 min following cotreatment) is listed as “successfully reduced”.

`c1ccc2nc(N3CCNCC3)ccc2c1` [quipazine, 2-(piperazin-1-yl)quinoline]: the “effect on HTR counts” value in the data set on C57BL/6 wild-type mice (different doses, i.p., 90 min recording) is “robust and long-lasting increase on HTR counts”. For the same molecule, in the data set on C57BL/6 wild-type mice (highest doses evaluated), the “duration of HTR increase” value is recorded as “over 90 min”. Also, the “time of peak of HTR increase post injection” value with C57BL/6 wild-type mice (i.p.) is listed as ≤ 30 min. Besides, the “HTR vs vehicle in 5-HT2AR-KO mice” value in the data set on 5-HT2A-KO mice was “did not differ”. The “effect on feces count” value in the data set on mice [6] (quipazine 5 mg/kg, first 30 min) is listed as “feces count increase”. The “IP1 accumulation in frontal cortex vs vehicle” value in the data set with 5-HT2AR [5] (5 mg/kg, LiCl 200 mg/kg pretreatment, 60 min) is given as “greater accumulation of IP1”. For the same molecule, in the data set on c-fos, egr-1, egr-2 [7], the “cortical expression of c-fos, egr-1 and egr-2” value is “exhibited changes in the cortical expression of c-fos, egr-1, and egr-2”. Further, the “changes in c-fos, egr-1 and egr-2 expression” value in the data set on c-fos, egr-1, egr-2 [8] was “not observed”. The molecule further showed a Ki at 5-HT2AR [9] of 5.13 µM. The molecule further displayed a pKi at 5-HT2AR [10] of 5.601 ± 0.16. This molecule showed an inhibition constant Ki on 5-HT2AR [1] of 20 µM. The “IP1 accumulation (in words)” value at 5-HT2AR [11] is “robust increase of IP1 accumulation”. At 5-HT2AR [2], the EC50 was 7.26 µM and the maximal effect (Emax) is 44.3%.
